Data: publication PMC3158287 (Nature chemical biology, 2011)

How the values were obtained:
OSBP = biological target: T1, OSBP (Homo sapiens, UniProt P22059); assay: OSBP protein levels by western blotting; assay type: cell-based; conditions: HCT-116 cells
T1 sequence (P22059 1-807): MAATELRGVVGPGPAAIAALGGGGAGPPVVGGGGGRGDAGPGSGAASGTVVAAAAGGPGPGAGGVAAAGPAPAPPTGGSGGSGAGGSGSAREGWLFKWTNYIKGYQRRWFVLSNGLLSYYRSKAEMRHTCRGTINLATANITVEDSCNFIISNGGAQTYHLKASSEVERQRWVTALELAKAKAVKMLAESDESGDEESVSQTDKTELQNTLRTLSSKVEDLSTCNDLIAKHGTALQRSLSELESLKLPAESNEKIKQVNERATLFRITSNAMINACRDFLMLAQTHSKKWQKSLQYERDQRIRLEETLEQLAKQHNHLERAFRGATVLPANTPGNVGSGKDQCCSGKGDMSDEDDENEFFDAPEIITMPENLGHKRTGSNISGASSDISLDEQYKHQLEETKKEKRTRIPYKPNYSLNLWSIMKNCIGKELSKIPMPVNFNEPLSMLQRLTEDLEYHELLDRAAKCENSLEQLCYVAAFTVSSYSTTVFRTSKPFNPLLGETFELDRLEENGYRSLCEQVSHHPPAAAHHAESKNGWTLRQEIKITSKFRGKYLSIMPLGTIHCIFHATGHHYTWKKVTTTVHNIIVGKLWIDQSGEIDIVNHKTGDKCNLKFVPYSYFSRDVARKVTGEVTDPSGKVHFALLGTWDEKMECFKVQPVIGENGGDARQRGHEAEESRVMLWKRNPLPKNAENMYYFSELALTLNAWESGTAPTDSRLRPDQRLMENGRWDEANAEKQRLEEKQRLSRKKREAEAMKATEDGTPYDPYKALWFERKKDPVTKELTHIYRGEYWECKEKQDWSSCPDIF
Summary of the method: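 HCT-116 cells were treated with test compound at 50 nM or 10 nM over a time course including 24 h. Some samples also received proteasome inhibitor MG-132 or lactacystin. OSBP was measured by western blotting with polyclonal rabbit anti-OSBP (N-terminus) antibody. Data are n = 3, compared with vehicle-treated cells by two-tailed Student's t-test.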

[1] = tested on: HeLa cells overexpressing ORP4L; assay: Overexpression-viability assay, ORP4L-Myc-His; assay type: cell-based, human; conditions: 48 h, versus lacZ
HCT-116 p21^−/− cells = assay: Cell viability assay, HCT-116 p21-/-; assay type: cell-based, human; conditions: GI50 after 48 h
Summary of the method: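 HCT-116 p21+/+ and p21−/− cells were seeded in 96-well plates and rested 24 h. A time-zero plate was read with CellTiter-Blue (resazurin) after 90 min at 37 °C, fluorescence 544 nm ex / 590 nm em. Serially diluted test compound was added as 4× solution. Viability was re-read at 48 h and GI50 derived. For coadministration, 10 μM 25-OHC was added with test compound at 250 nM or 10 nM.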

ORP4L-Myc-His = biological target: T2, ORP4L-Myc-His (Homo sapiens, UniProt Q969R2); assay: [3H]25-OHC charcoal-dextran binding assay, ORP4L-Myc-His
T2 sequence (Q969R2 1-916): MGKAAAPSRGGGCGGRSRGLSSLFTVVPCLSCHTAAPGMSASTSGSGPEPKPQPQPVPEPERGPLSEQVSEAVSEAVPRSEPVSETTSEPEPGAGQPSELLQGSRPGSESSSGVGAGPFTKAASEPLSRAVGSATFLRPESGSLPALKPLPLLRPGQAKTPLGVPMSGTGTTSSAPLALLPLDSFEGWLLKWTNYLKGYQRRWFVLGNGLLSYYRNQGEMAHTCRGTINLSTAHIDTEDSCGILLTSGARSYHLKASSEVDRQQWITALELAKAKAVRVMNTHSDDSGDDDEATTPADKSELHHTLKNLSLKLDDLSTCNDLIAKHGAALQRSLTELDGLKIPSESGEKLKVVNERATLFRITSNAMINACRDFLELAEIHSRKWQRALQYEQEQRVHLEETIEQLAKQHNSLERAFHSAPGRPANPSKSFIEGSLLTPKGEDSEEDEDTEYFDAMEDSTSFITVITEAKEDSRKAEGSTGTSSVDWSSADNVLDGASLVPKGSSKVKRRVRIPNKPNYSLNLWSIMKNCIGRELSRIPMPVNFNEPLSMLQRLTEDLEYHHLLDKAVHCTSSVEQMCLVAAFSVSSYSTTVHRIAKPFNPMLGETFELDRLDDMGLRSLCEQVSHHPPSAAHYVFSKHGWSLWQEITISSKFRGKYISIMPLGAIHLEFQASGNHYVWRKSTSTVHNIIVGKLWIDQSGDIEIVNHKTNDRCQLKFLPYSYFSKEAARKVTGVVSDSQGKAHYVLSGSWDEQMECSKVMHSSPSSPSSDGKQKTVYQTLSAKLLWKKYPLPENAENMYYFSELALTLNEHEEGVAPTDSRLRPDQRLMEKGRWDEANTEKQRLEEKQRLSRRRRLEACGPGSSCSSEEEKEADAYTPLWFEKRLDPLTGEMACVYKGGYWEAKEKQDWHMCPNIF

In the case of `COc1ccc(C(=O)O[C@H]2[C@H](O[C@@H]3[C@@H](OC(C)=O)[C@H](O[C@H]4C[C@H]5[C@@H]6CC=C7C[C@@H](O)CC[C@]7(C)[C@H]6CC[C@]5(C)[C@@]4(O)[C@H](C)C(=O)CCC(C)C)OC[C@@H]3O)OC[C@@H](O)[C@@H]2O)cc1` [OSW-1], the “Reduction in OSBP protein levels” value (OSBP; 10 nM, 24 h) is reported as “approximately 75%”, the “Desensitization factor by ORP4L overexpression (relative GI30)” value [1] is reported as 2–5 and the “p21^−/− selectivity of growth inhibition (HCT-116 p21^−/− versus wild-type)” value (HCT-116 p21^−/− cells) is reported as “selectively growth-inhibitory”. For the same compound, the Ki (ORP4L-Myc-His; read-out: Ki, ORP4L-Myc-His, competition with 20 nM [3H]25-OHC, mean ± s.d.) was 54 ± 11 nM.
`CC(C)=CCC/C(C)=C/Cc1c(O)cc(/C=C/c2cc(O)c3c(c2)C[C@@H]2C(C)(C)[C@H](O)[C@H](O)C[C@@]2(C)O3)cc1O` [schweinfurthin A] was tested, and the “Effect on OSBP levels (compound alone)” value (OSBP; 25-OHC 10 μM) was “no effect”, the “Desensitization factor by ORP4L overexpression (relative GI30)” value [1] was 2–5 and the “p21^−/− selectivity of growth inhibition (HCT-116 p21^−/− versus wild-type)” value (HCT-116 p21^−/− cells) was “selectively growth-inhibitory”. The “Factor by which affinity for ORP4L is lower than affinity for OSBP” value (ORP4L-Myc-His; ratio of Ki values ORP4L / OSBP) was ~ 40.
